We go through 19 compounds from ChEMBL document CHEMBL2093137, “WHO-TDR NTD Screening”.

The nature of series [1]: WHO-TDR: Cytotoxicity. Type of series: toxicity, cell-based. The note with it: human, MRC5 cells.
Series [2] deals with Plasmodium falciparum K1. The series is described as follows: WHO-TDR: Malaria. Type of series: functional, organism-based, Homo sapiens. To be noted: Erythrocyte. The method, boiled down: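 Whole-organism screen of a 10,000-compound diverse library from Life Chemicals, filtered for drug-likeness and reactive groups, against intra-erythrocytic Plasmodium falciparum K1 strain in human red blood cells. The assay followed previously published standard procedures, with a reference drug as positive control. Antiplasmodial potency is reported as IC50.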

Series [3] has as its system Trypanosoma cruzi. The series is described as follows: WHO-TDR: Chagas disease. In kind it is functional, organism-based, Homo sapiens. To be noted: MRC5. The method, boiled down:
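Whole-organism screen of a 10,000-compound diverse library from Life Chemicals, filtered for drug-likeness and reactive groups, against intracellular amastigotes of Trypanosoma cruzi Tulahuen CL2 beta-galactosidase strain grown in MRC-5SV2 human lung fibroblast host cells. The assay followed previously published standard procedures, with a reference drug as positive control. Antiparasitic potency is reported as IC50.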

In series [4] the test system is Trypanosoma brucei brucei. The series is described as follows: WHO-TDR: Human African Trypanosomiasis (HAT). In kind it is functional, organism-based. The note with it: Squib-427. The method, boiled down: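 Whole-organism screen of a 10,000-compound diverse library from Life Chemicals, filtered for drug-likeness and reactive groups, against bloodstream forms of Trypanosoma brucei Squib 427 strain. The assay followed previously published standard procedures, with reference drugs as positive controls. Antiparasitic potency is reported as IC50.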

The subject of series [5] is Leishmania infantum. The series is described as follows: WHO-TDR: Leishmaniasis. Type of series: functional, organism-based, Mus musculus. The note with it: Macrophage. The procedure, abridged:
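Whole-organism screen of a 10,000-compound diverse library from Life Chemicals, filtered for drug-likeness and reactive groups, against intracellular amastigotes of Leishmania infantum MHOM/MA(BE)/67 in murine peritoneal macrophage host cells. The assay followed previously published standard procedures, with a reference drug as positive control. Antiparasitic potency is reported as IC50.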

Series [6] has as its system Schistosoma mansoni. The series is described as follows: WHO-TDR: Schistosomiasis. In kind it is functional. Set-up: concentration or dose not given beside the values. The procedure, abridged: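 Whole-organism screen of a 10,000-compound diverse library from Life Chemicals, filtered for drug-likeness and reactive groups, against larval and/or adult worms of Schistosoma mansoni Puerto Rican strain. The assay followed previously published standard procedures, with a reference drug as positive control. Activity is reported as percent inhibition and as IC50.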

Series [7] deals with Onchocerca ochengi. The series is described as follows: (§1) WHO-TDR: Onchocerciasis. In kind it is functional. Set-up: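 at 12.5 µM on microfilariae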. The method, boiled down:
(§2)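 Whole-organism screen of a 10,000-compound diverse library from Life Chemicals, filtered for drug-likeness and reactive groups, against microfilariae of Onchocerca ochengi or Onchocerca lienalis, used as animal-pathogen stand-ins for the human parasite. The assay followed previously published standard procedures, with reference drugs as positive controls. Activity is reported as percent inhibition and as IC50.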

The test system of series [8] is Onchocerca ochengi. The description is as §1. Type of series: functional. The arrangement: concentration or dose not given beside the values. The procedure, abridged: as §2
The source holds these as a separate data set.

Series [9] has as its system Onchocerca lienalis. Described as §1. Type of series: functional. The arrangement: concentration or dose not given beside the values. The procedure, abridged:
as §2

The subject of series [10] is Brugia malayi. Put plainly: WHO-TDR: Lymphatic Filariasis. Type of series: functional. The arrangement: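 tested at 10 µM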. The method, boiled down:
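Whole-organism screen of a 10,000-compound diverse library from Life Chemicals, filtered for drug-likeness and reactive groups, against Brugia malayi microfilariae. The assay followed previously published standard procedures, with reference drugs as positive controls. Activity is reported as percent inhibition and as IC50.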

Each structure is given as a SMILES string. Values after ≈ are worked out from the molar mass of the structure shown. Where only a bound is given, the exact number is not on record here.

On to `O=C(CS(=O)(=O)c1ccc(F)cc1)Nc1onc2c1CCC2`, for which the IC50 in series [1] is more than 9.73 µg/mL; in series [2], 2.83 µg/mL (≈ 8.72 µM); in series [3], 1.71 µg/mL (≈ 5.28 µM); in series [4], 3.19 µg/mL (≈ 9.83 µM); in series [5], more than 9.73 µg/mL. In addition, the results for the “% Inhibition” value in [6], in series [7] and in [8] were 0%, 100% and 0%, respectively.

Take `Cc1ccc(C)c(C(=O)Nc2ccc3c(c2)CCC(=O)N3Cc2ccccc2)c1`: the IC50 is more than 11.5 µg/mL in series [1]; more than 11.5 µg/mL in [2]; more than 11.5 µg/mL in series [3]; 0.416 µg/mL (≈ 1.08 µM) in [4]; more than 11.5 µg/mL in series [5]. Moreover, the entries for the “% Inhibition” value in series [6], in [7] and in [8] were 0%, 75% and 0%, respectively.

As for `CN1CCCc2cc(C(CNC(=O)COc3ccc(Cl)cc3)N3CCCC3)ccc21` (stereo unspecified), the IC50 in series [1] was more than 12.8 µg/mL; in [2] it was more than 12.8 µg/mL; in series [3], 4.46 µg/mL (≈ 10.4 µM); in series [4], 0.411 µg/mL (≈ 0.96 µM); in series [5], 4.16 µg/mL (≈ 9.71 µM). In addition, the figures for the “% Inhibition” value in [6], in [7] and in series [8] were 25%, 0% and 0%, respectively.

With `O=C(Cc1csc(NS(=O)(=O)c2ccc(Cl)cc2)n1)Nc1ccc(F)c(F)c1`, the IC50 in [1], in [2], in [3], in series [4] and in series [5] was more than 13.3 µg/mL in each case. For the same compound, the “% Inhibition” value in series [6] turned out to be 0%; in series [7], 100%; in [8], 0%.

With `CCOC(=O)CCNC(=O)NCC1CC(=O)N(c2ccc(Cl)cc2)C1` (stereo unspecified), the IC50 in series [1], in series [2], in series [3], in [4] and in series [5] was more than 11 µg/mL each time. Further, the entries for the “% Inhibition” value in series [6] and in series [8] were 0% and 100%, respectively.

For `CCCN1C(=O)C(C)(C)COc2cc(NS(=O)(=O)Cc3ccc(C)cc3)ccc21`, the half-maximal inhibitory concentration (IC50) in series [1] is more than 12.5 µg/mL; in series [2], more than 12.5 µg/mL; in [3], more than 12.5 µg/mL; in series [4], 4.62 µg/mL (≈ 11.1 µM); in series [5] it was more than 12.5 µg/mL. For the same compound, the figures for the “% Inhibition” value in series [6], in [7] and in [8] were 0%, 100% and 60%, respectively.

On to `CC(C)CN1C(=O)C(C)(C)COc2cc(NS(=O)(=O)c3ccccc3Br)ccc21`, for which the half-inhibitory concentration (IC50) in series [1] was more than 14.4 µg/mL; in series [2], more than 14.4 µg/mL; in [3], 4.3 µg/mL (≈ 8.93 µM); in series [4], 4.62 µg/mL (≈ 9.6 µM); in [5], more than 14.4 µg/mL. Besides, the “% Inhibition” value was 0% in [6], 100% in series [7] and 0% in series [8].

In the case of `COc1ccccc1N1CCN(c2nc(Nc3ccc(C)cc3)c3nccnc3n2)CC1`, the IC50 in [1] came out at 4.5 µg/mL (≈ 10.5 µM); in series [2] it was 2.66 µg/mL (≈ 6.23 µM); in series [3], 3.44 µg/mL (≈ 8.05 µM); in series [4] it was 4.1 µg/mL (≈ 9.6 µM); in series [5], 4.15 µg/mL (≈ 9.71 µM). For the same compound, the “% Inhibition” value in [6] amounted to 25%; in series [7], 100%; in series [8] it was 0%.

Take `O=C(CC1CSc2nccc(=O)n21)Nc1ccc(Cl)c(Cl)c1` (stereo unspecified): the half-inhibitory concentration (IC50) in series [1], in series [2], in series [3], in series [4] and in series [5] was more than 10.7 µg/mL each time. In addition, the entries for the “% Inhibition” value in series [6], in [7] and in series [8] were 0%, 100% and 0%, respectively.

For `O=C(NCC1CC(=O)N(c2ccc(Cl)cc2)C1)Nc1ccccc1F` (stereo unspecified), the IC50 in [1], in series [2], in [3], in series [4] and in [5] was more than 10.9 µg/mL each time. The “% Inhibition” value in series [6] is on record as 0%; in series [7], 100%; in [8] it was 0%.

Take `CN1C(=O)C(C)(C)COc2ccc(NS(=O)(=O)c3ccccc3F)cc21`: the IC50 in series [1], in series [2], in [3], in series [4] and in [5] was more than 11.4 µg/mL throughout. The “% Inhibition” value came to 0% in series [6], 100% in series [7] and 0% in series [8].

Regarding `O=C(Nc1nc2c(s1)CCCC2C(=O)NCCC1=CCCCC1)c1ccccc1` (stereo unspecified), the IC50 is more than 12.3 µg/mL in [1]; 2.13 µg/mL (≈ 5.19 µM) in series [2]; 3.45 µg/mL (≈ 8.42 µM) in series [3]; 2.56 µg/mL (≈ 6.26 µM) in series [4]; more than 12.3 µg/mL in series [5]. For the same compound, the entries for the “% Inhibition” value in series [6], in [7] and in series [8] were 0%, 100% and 0%, respectively.

For the compound `CC(C)S(=O)(=O)Nc1ccc2c(c1)NC(=O)C(C)(C)CO2`, the half-inhibitory concentration (IC50) in series [1] was more than 9.37 µg/mL; in series [2], 3.66 µg/mL (≈ 11.7 µM); in [3] it was 3.93 µg/mL (≈ 12.6 µM); in [4] it was 6.82 µg/mL (≈ 21.8 µM); in [5], more than 9.37 µg/mL. For the same compound, the “% Inhibition” value in series [6] was determined as 0%; in [7], 100%; in [8] it was 0%.

Regarding `CCOc1ccc(N2CC(CNS(=O)(=O)c3cccc(C(F)(F)F)c3)CC2=O)cc1` (stereo unspecified), the 50% inhibitory concentration (IC50) in series [1], in series [2], in series [3], in series [4] and in [5] was more than 13.3 µg/mL throughout. In addition, the “% Inhibition” value worked out at 0% in series [6], 100% in series [7] and 0% in [8].

Turning to `NC(=O)c1cc(-c2ccccc2)sc1NC(=O)C1COc2ccccc2O1` (stereo unspecified), the half-inhibitory concentration (IC50) in [1] was 1.92 µg/mL (≈ 5.04 µM); in series [2] it was 5.78 µg/mL (≈ 15.2 µM); in series [3], 3.4 µg/mL (≈ 8.93 µM); in [4], 3.65 µg/mL (≈ 9.6 µM); in [5] it was more than 11.4 µg/mL. The “% Inhibition” value was 25% in series [6], 100% in series [7] and 0% in [8].

Turning to `Cc1ccc(Cl)c2sc(N3CCN(C)CC3)nc12`, the IC50 in series [1] was more than 9.55 µg/mL; in [2] it was 3.31 µg/mL (≈ 11.7 µM); in series [3], 2.38 µg/mL (≈ 8.46 µM); in series [4], 3.05 µg/mL (≈ 10.8 µM); in series [5], more than 9.55 µg/mL. Moreover, the entries for the “% Inhibition” value in [6], in series [7] and in [8] were 0%, 100% and 0%, respectively.

As for `Cc1[nH]c2ccccc2c1S(=O)(=O)CCNC(=O)Nc1ccc(C(F)(F)F)cc1`, the IC50 in [1], in [2], in series [3], in [4] and in [5] was more than 12.8 µg/mL in each case. For the same compound, the “% Inhibition” value in series [6] amounted to 0%; in [7], 100%; in [8] it was 0%.

For `Cc1cccc(-c2nc(CCNC(=O)c3ccco3)cs2)c1`, the concentration for half-maximal inhibition (IC50) in series [1] amounted to 4.35 µg/mL (≈ 13.9 µM); in series [2], 6.12 µg/mL (≈ 19.6 µM); in series [3], 2.46 µg/mL (≈ 7.87 µM); in series [4] it was 0.307 µg/mL (≈ 0.983 µM); in [5], 3.95 µg/mL (≈ 12.7 µM). Further, the “% Inhibition” value in [6], in series [9] and in [10] was 0% in each case.

With `Cc1ccc2sc(N(CCN(C)C)C(=O)C3CCN(S(=O)(=O)c4cccs4)CC3)nc2c1C`, the half-inhibitory concentration (IC50) in [1] is 1.94 µg/mL (≈ 3.84 µM); in series [2] it was 3.81 µg/mL (≈ 7.51 µM); in series [3], 0.772 µg/mL (≈ 1.52 µM); in [4], 5.21 µg/mL (≈ 10.3 µM); in [5] it was more than 16.3 µg/mL. Moreover, the results for the “% Inhibition” value in series [6], in [9] and in series [10] were 0%, 16.32% and 0%, respectively.

A word on the IC50: it is the concentration at which inhibition is half-maximal. As a reminder, the % Inhibition is the percentage by which the read-out fell short of the control.
